High-throughput results from PubChem BioAssay.
Only some compounds are listed: those with a hit (about 5.5% of all), similar ones and a draw of the others.
PostGolgi yeast – growth inhibition of a yeast mutant, post-Golgi transport screen | post-Golgi transport phenotypic cell assay | inhibition, % at 10 µM | 98,000 compounds, 0.9% hits | AID 739;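 also: yeast cells grown in 1536-well plates; yeast grown about 18 h at 30C before absorbance read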
PostGolgi ctrl – yeast control strain growth, post-Golgi counter-screen; efflux-deficient yeast background strain, growth absorbance A615, 16 h; AID 738; 98,000 compounds, 5% hits; inhibition, % at 10 µM
Ecoli WT expand – E. coli BW25113 growth inhibition, expanded screen; growth inhibition, % at 100 µM; AID 710; 98,000 compounds, 0.15% hits; OD600 absorbance;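 active = growth inhibition above about 50% at one test dose, limit read from the data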;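 also: growth measured after 20 h incubation at 37 °C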
HePTP inh – human HePTP phosphatase inhibition. P35236. inhibition, % at 20 µM. 110,000 compounds, 0.64% hits. AID 521. recombinant HePTP phosphatase activity, OD absorbance; in the data active = inhibition above about 50%;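 also: plate controls were vehicle for no effect and reference inhibitor for full effect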
Target sequence (P35236 whole entry, looked up): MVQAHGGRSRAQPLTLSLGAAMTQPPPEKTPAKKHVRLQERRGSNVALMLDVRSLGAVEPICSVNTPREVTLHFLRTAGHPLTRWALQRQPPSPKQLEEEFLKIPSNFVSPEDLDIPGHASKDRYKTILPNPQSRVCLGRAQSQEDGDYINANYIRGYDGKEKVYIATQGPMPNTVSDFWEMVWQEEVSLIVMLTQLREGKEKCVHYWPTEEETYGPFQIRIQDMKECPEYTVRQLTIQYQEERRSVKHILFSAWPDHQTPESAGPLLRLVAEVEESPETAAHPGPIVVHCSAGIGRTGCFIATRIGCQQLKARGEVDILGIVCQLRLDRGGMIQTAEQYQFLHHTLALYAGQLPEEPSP
PLAP activator – activators of human placental alkaline phosphatase; P05187; purified PLAP enzyme, luminescent substrate read-out; hits give high values; activation fold at 20 µM; 96,000 compounds, 1.2% hits; AID 696; in the data active = activation fold above about 2
tolC growth inh – growth inhibitors of E. coli BW25113 tolC mutant; OD615; growth inhibition, % at 10 µM (by protocol); 65,000 compounds, 2.2% hits; AID 573;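 active = growth inhibition at or above a cutoff equal to the mean over every tested compound plus 3 SD, cut at about 60% in these data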;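 also: growth measured after 20 h incubation at 37 °C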
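Test system: tolC-deleted E. coli BW25113; medium: LB with kanamycin 50 µg/mL; compound: single-point testing at 10 µM; incubation: 20 h compound exposure of bacteria at 37 °C; signal: OD at 615 nm; evaluation: growth inhibition in percent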
* = called active by the depositor; ! = not active in a repeat. Rule as the data show it, unless noted: active = inhibition above about 30%; inactive = the rest.

How did CC1CCN(S(=O)(=O)c2ccc(NC(=O)CCN3C(=O)c4ccccc4C3=O)cc2)CC1 do in these assays?
PostGolgi yeast: 83*; PostGolgi ctrl: 6; Ecoli WT expand: 0; PLAP activator: 1.2

How did Clc1ccc(OCCCc2nc(-c3cccnc3)no2)c(Cl)c1 do in these assays?
PostGolgi yeast: -3; PostGolgi ctrl: 34*; Ecoli WT expand: 9; HePTP inh: 3; PLAP activator: 1; tolC growth inh: 95*

How did CCCCN1C(=O)/C(=C2\SC(N3CCCCC3)=NC2=O)c2ccccc21 do in these assays?
PostGolgi yeast: 0; PostGolgi ctrl: 40*; Ecoli WT expand: -8; HePTP inh: 8; PLAP activator: 1.4; tolC growth inh: 29

What do the screens show for `Cc1nc(SCc2ccccc2C)n[nH]1`?
PostGolgi yeast: 10; PostGolgi ctrl: -3; Ecoli WT expand: 1; HePTP inh: 2; PLAP activator: 2*; tolC growth inh: 13

How did C=C(C)[C@H]1CC=C(C)/C(=N/NC(=O)CNc2ccccc2OC)C1 do in these assays?
PostGolgi yeast: 18; PostGolgi ctrl: 54*; Ecoli WT expand: 5; PLAP activator: 0.9

What do the screens show for `Cc1nn(CCc2n[nH]c(=S)n2-c2cccc(Cl)c2)c(C)c1[N+](=O)[O-]`?
PostGolgi yeast: 0; PostGolgi ctrl: 0; Ecoli WT expand: 3; PLAP activator: 2.2*

Results for Cc1ccc(Sc2oc(/C=N/n3cnnc3)cc2Br)cc1 ?
PostGolgi yeast: 1; PostGolgi ctrl: 44*; Ecoli WT expand: -6; HePTP inh: 5; PLAP activator: 1.2; tolC growth inh: 0

What do the screens show for `COCc1cc(=O)[nH]c(Nc2nc(C)c3ccc(C)cc3n2)n1`?
HePTP inh: 5; tolC growth inh: 11

What do the screens show for `CCOc1cc(CNCc2ccccn2)ccc1OCC(=O)NC1CCCCC1`?
PostGolgi yeast: 0; PostGolgi ctrl: 4; Ecoli WT expand: 1; PLAP activator: 2*

How did CN(C)/C=C(/C#N)C(=O)c1cccc(Oc2ccc(C(C)(C)C)cc2)c1 do in these assays?
PostGolgi yeast: 3; PostGolgi ctrl: 50*; Ecoli WT expand: -6; PLAP activator: 1.5

Results for Cc1ccc(-c2noc(CN(C(=O)c3cccc(Br)c3)C(C)C)n2)cc1 ?
PostGolgi yeast: 5; PostGolgi ctrl: 27; Ecoli WT expand: 0; HePTP inh: 4; PLAP activator: 1.5; tolC growth inh: 78*

Results for CN(C)C(=O)CNC(=O)C1CCCCC1 ?
PostGolgi yeast: 0; PostGolgi ctrl: 0; Ecoli WT expand: -12; PLAP activator: 0.8

How did O=C(NNC(=O)c1cccnc1)Nc1ccc(Cl)c(Cl)c1 do in these assays?
PostGolgi yeast: -2; PostGolgi ctrl: 16; Ecoli WT expand: 2; PLAP activator: 1.8

How did O=C(O)c1c(NS(=O)(=O)c2ccccc2)sc2c1CCCC2 do in these assays?
HePTP inh: -2

Results for Cc1cccc(Nc2ccccc2C(=O)OCC(=O)N2CCOCC2)c1C ?
PostGolgi yeast: 3; PostGolgi ctrl: 35*; Ecoli WT expand: -10; HePTP inh: 5; PLAP activator: 1.4; tolC growth inh: 29

How did CCOc1ccc2[nH]c3c(N4CCN(c5ccccn5)CC4)ncnc3c2c1 do in these assays?
PostGolgi yeast: 18; PostGolgi ctrl: 10; Ecoli WT expand: -11; HePTP inh: 8; PLAP activator: 0.7; tolC growth inh: 66*

What do the screens show for `COC(=O)c1cc(OC)c(OC)cc1NC(=O)CCc1ccc(C)o1`?
PostGolgi yeast: 1; PostGolgi ctrl: 22; Ecoli WT expand: -1; HePTP inh: 4; PLAP activator: 1.4; tolC growth inh: 12

Results for COc1ccc(OC)c(-n2c(-c3ccc(C)cc3)n[nH]c2=S)c1 ?
PostGolgi yeast: -2; PostGolgi ctrl: 5; Ecoli WT expand: -10; PLAP activator: 0.9

Results for Cc1cccc(OCc2nnc(NC(=O)Nc3ccccc3)s2)c1 ?
HePTP inh: 5

How did CCOc1ccc(N2C(=O)NC(=O)/C(=C\c3ccc(I)o3)C2=O)cc1 do in these assays?
HePTP inh: 25

How did COc1ccc(OC)c(NC(=S)N2CCN(C/C=C/c3ccccc3)CC2)c1 do in these assays?
PostGolgi yeast: 1; PostGolgi ctrl: 18; Ecoli WT expand: 5; PLAP activator: 1.7

What do the screens show for `CCOc1ccc(C(=O)Nc2ccc3oc(-c4cccc(Cl)c4Cl)nc3c2)cc1[N+](=O)[O-]`?
HePTP inh: 8

Results for Cc1ccc(NC(=O)CSc2nc3ccccc3c(=O)n2CCCN2CCCCC2)cc1C ?
PostGolgi yeast: -3; PostGolgi ctrl: -2; Ecoli WT expand: 8; PLAP activator: 2.6*

How did COc1cc2ccccc2cc1C(=O)Nc1cccc(-c2nc3cc(C)cc(C)c3o2)c1C do in these assays?
HePTP inh: 0

Results for COc1ccc(-c2[nH]ncc2-c2cnc(C)s2)c(O)c1 ?
PostGolgi yeast: -4; PostGolgi ctrl: -1; Ecoli WT expand: 7; HePTP inh: 6; PLAP activator: 2.9*; tolC growth inh: 1

Results for CC(C)(C)c1ccccc1OCC(O)CN1CCN(Cc2ccccc2)CC1 (stereo unspecified) ?
HePTP inh: -14

What do the screens show for `COc1ccc(S(=O)(=O)N(CC(=O)O)Cc2ccccc2)cc1`?
HePTP inh: -12

Results for O=c1cc(O)c2c(=O)n(-c3ccccc3)c3ccccc3c2o1 ?
PostGolgi yeast: -3; PostGolgi ctrl: 5; Ecoli WT expand: 0; HePTP inh: 2; PLAP activator: 1; tolC growth inh: 43

What do the screens show for `COc1ccc(C(=O)C(CN2CCOCC2)c2ccccc2)cc1F` (stereo unspecified)?
PostGolgi yeast: -2; PostGolgi ctrl: 26; Ecoli WT expand: 15; HePTP inh: 6; PLAP activator: 1.2; tolC growth inh: 78*

How did CC(=O)NS(=O)(=O)c1ccc(NC(=O)/C=C/c2ccc(F)cc2)cc1 do in these assays?
HePTP inh: 74*

Results for COc1cccc(CNn2c(-c3cccc(C)c3)nc3ccccc3c2=O)c1O ?
PostGolgi yeast: -1; PostGolgi ctrl: 47*; Ecoli WT expand: -3; HePTP inh: 1; PLAP activator: 1.1; tolC growth inh: 28

How did NS(=O)(=O)c1ccc(CNC(=O)c2ccc(-c3ccccc3)cc2)cc1 do in these assays?
HePTP inh: 34

How did CC(=Nc1ccccc1C)C1=C(O)CC(C)(C)CC1=O do in these assays?
HePTP inh: 2

Results for CCN(CC)S(=O)(=O)c1ccc(Cl)c(C(=O)Nc2cccc(C(=O)O)c2)c1 ?
HePTP inh: 8

Results for c1ccc(CN2CCN(c3nc(NCc4ccco4)c4ccccc4n3)CC2)cc1 ?
PostGolgi yeast: -4; PostGolgi ctrl: 0; Ecoli WT expand: 0; PLAP activator: 2*
